Seven compounds from ChEMBL document CHEMBL1134307, “trans-4-[4-(Methoxyphenyl)cyclohexyl]-1-arylpiperazines: a new class of potent and selective 5-HT(1A) receptor ligands as conformationally constrained analogues of 4-[3-(5-methoxy-1,2,3,4-tetrahydronaphthalen-1-yl)propyl]-1-arylpiperazines” (J Med Chem, 2001) can be followed below.

Where only a bound is given, the exact number is not on record here.

In assay [1] the target is T1, 5-hydroxytryptamine receptor 1A (Homo sapiens, UniProt P08908).
T1 sequence (P08908 whole entry): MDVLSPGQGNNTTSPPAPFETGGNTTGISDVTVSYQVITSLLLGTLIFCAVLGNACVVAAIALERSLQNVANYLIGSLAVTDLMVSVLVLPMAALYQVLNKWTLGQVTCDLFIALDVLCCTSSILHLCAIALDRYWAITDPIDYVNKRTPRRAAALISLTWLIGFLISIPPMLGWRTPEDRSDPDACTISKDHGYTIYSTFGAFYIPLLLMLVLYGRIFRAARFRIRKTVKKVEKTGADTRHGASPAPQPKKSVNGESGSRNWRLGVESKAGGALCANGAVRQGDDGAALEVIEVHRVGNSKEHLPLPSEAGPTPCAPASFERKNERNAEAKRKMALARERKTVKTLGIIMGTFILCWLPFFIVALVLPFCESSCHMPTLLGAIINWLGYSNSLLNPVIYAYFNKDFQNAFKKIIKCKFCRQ
The assay can be described thus: Binding affinity on human cloned 5-hydroxytryptamine 1A receptor transfected in human cell lines(He La). Summed up: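 HeLa cells stably expressing human 5-HT1A (genomic clone G-21), grown in DMEM with 10% FCS. […] Nonspecific binding with 10 µM 5-HT. Filtration through PEI-pretreated filters.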

Assay [2] concerns the target T2, Alpha-1B adrenergic receptor (Homo sapiens, UniProt P35368).
T2 sequence (P35368 whole entry): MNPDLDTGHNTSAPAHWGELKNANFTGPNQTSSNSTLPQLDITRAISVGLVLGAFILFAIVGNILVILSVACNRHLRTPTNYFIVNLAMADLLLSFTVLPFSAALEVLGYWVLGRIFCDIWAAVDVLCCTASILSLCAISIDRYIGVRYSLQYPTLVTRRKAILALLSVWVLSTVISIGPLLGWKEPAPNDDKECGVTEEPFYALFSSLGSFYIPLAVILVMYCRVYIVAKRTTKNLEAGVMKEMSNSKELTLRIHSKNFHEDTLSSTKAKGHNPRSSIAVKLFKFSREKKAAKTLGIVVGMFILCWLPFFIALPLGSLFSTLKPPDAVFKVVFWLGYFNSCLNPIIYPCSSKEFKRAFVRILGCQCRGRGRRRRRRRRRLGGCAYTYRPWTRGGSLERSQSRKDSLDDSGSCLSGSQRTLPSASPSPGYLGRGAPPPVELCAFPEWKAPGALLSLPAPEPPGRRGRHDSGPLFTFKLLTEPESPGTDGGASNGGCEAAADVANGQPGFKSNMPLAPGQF
The assay can be described thus: Binding affinity was determined on human cloned alpha-1B adrenergic receptor. Summed up: (§1)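 Membranes from CHO cells stably expressing each human α1-adrenoceptor subtype, incubated in 50 mM Tris pH 7.4 with 0.2 nM [3H]prazosin and competing drugs (1 pM–10 µM), 30 min at 25 °C. Nonspecific binding with 10 µM phentolamine. Stopped with ice-cold Tris and filtration through 0.2% PEI-pretreated filters.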

Assay [3] deals with T3, Alpha-1A adrenergic receptor (Homo sapiens, UniProt P35348).
T3 sequence (P35348 whole entry): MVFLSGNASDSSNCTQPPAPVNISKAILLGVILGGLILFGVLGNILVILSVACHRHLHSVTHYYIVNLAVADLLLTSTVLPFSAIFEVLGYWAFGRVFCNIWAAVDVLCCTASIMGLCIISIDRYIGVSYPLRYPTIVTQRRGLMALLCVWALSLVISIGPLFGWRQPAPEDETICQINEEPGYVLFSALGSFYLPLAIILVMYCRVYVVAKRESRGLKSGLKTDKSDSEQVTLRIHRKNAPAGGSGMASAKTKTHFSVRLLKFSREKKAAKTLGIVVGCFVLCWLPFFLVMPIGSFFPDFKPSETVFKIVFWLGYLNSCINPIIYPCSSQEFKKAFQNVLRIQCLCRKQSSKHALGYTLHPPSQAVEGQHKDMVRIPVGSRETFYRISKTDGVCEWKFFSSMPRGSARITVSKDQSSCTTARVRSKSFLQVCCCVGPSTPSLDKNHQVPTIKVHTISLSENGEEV
The assay is described as follows: Binding affinity was determined on human cloned Alpha-1A adrenoceptor. In a few lines: as §1

Assay [4] has as its target D(2) dopamine receptor (Rattus norvegicus, UniProt P61169). The assay can be described thus: Binding affinity towards dopamine receptor D2 in rat striatal membranes. The class given is cell membranes, Striatum, Membrane.

Sequence of D(2) dopamine receptor (P61169 whole entry): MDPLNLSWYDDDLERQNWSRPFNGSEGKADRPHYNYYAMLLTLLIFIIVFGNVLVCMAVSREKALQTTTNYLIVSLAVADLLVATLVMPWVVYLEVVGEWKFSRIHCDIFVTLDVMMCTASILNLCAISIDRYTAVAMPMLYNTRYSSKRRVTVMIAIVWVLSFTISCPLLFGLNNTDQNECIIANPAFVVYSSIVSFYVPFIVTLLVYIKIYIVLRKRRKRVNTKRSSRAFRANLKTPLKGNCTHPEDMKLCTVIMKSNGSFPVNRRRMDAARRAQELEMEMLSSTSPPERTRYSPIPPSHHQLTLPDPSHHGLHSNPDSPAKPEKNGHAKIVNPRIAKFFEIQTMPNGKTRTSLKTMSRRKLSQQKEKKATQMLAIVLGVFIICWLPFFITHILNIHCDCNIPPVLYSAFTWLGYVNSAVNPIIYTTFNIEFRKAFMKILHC

For `COc1cccc(C2CCC(NCCOc3ccccn3)CC2)c1` (stereo in doubt), the inhibition constant Ki (in general, a measure of affinity in units of concentration, obtained from inhibition or displacement) in assay [1] is 3.77 nM; in assay [2] it was 332 nM; in assay [3], 201 nM; in assay [4] it was 586 nM.
On the same counts, the results for `COc1cccc(C2CCC(N3CCN(c4ccccc4OC)CC3)CC2)c1` (stereo in doubt; trans) are 0.21 nM, 43.3 nM, 4.98 nM and 60 nM.
Consider `COc1cccc2c1CCCC2CCCN1CCN(c2ccccn2)CC1` (configuration not stated), for which the Ki in assay [2] amounted to 7.88 nM; in assay [3], 0.33 nM; in assay [4], 117 nM.
Consider `COc1cccc2c1CCCC2CCCNCCOc1ccccn1` (configuration not stated), for which the Ki in assay [1] is 0.23 nM; in assay [2] it was 26.4 nM; in assay [3] it was 0.55 nM; in assay [4], > 850 nM.
On the same counts, the results for `COc1cccc2c(CCCN3CCN(c4ccccn4)CC3)cccc12` are 3 nM, 4.21 nM, 1.62 nM and 450 nM.
Turning to `COc1cccc2c(CCCNCCOc3ccccn3)cccc12`, the Ki worked out at 0.86 nM in assay [1], 270 nM in assay [2], 14.6 nM in assay [3] and 378 nM in assay [4].
On the same counts, the results for `COc1cccc(C2CCC(N3CCN(c4ccccn4)CC3)CC2)c1` (trans isomer) are 0.2 nM, 53.1 nM, 33 nM and 2190 nM.
